Assay results reported in ChEMBL document CHEMBL1147981, “Small molecule activators of SIRT1 as therapeutics for the treatment of type 2 diabetes” (Nature, 2007).
The source made the active and inactive calls. No cut-off for these calls is given here.

Assays:
Mus musculus [1] = assay: Reduction of hyperinsulinemia in DIO C57BL/6 mouse model at 100 mg/kg, po after 4 weeks; type: functional, organism-based; design: dose 100 mg/kg
Mus musculus [2] = species on record: Mus musculus; assay: Reduction of insulin level in chow-fed C57BL/6 mouse; type: functional, organism-based
Mus musculus [3] = assay: Increase in mitochondrial capacity in DIO C57BL/6 mouse model assessed as citrate synthase activity at 100 mg/kg, po after 10 weeks; type: functional; conditions: in the assay text read “after 11 weeks” for “after 10 weeks”
Outline: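 Citrate synthase activity in gastrocnemius and epididymal white adipose tissue after 11 weeks of daily oral dosing in high-fat-fed C57BL/6 mice; five mice per group closest to the group's mean fasting glucose were selected.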

Mus musculus [4] = assay: Reduction of blood glucose level in diabetic Lep ob/ob mouse model at 100 mg/kg, po after 1 week; type: functional, organism-based; design: dose 100 mg/kg
Outline: (§1)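 ob/ob mice received at 6 weeks, kept on 60%-fat diet from at least one week before study; ~40-45 g; grouped by body weight and glucose; once-daily oral gavage in 2% HPMC + 0.2% DOSS. One-way ANOVA with Dunnett's test vs control, p<0.05.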

Rattus norvegicus [5] = assay: Reduction of blood insulin level in po dosed Zucker fa/fa rat after 3 weeks by glucose tolerance test; type: functional
Outline: (§2)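 On day 26 of daily oral dosing, fa/fa Zucker rats fasted 5 h, then gavaged with 1 g/kg dextrose; tail-vein glucose at 0, 15, 30, 60, 90 min; plasma for insulin at 0, 15, 30, 60 min.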

Rattus norvegicus [6] = assay: Increase in glucose infusion rate required to maintain euglycaemia in po dosed Zucker fa/fa rat relative to control; type: functional
Outline: (§3)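 Cannulated 10-week-old fa/fa Zucker rats, unrestrained. D-[3-3H]glucose prime 7.5 μCi, then infused at 0.167 μCi/min; basal samples at -10 and 0 min for hepatic glucose production. From 0 min, insulin at 25 mU/kg/min plus variable 50% dextrose infusion; plasma insulin and FFA at 0 and 120 min.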

Rattus norvegicus [7] = assay: Increase in glucose disposal rate in po dosed Zucker fa/fa rat relative to control; type: functional; outline: as §3
Rattus norvegicus [8] = assay: Increase in insulin-induced glucose disposal rate into skeletal muscle in po dosed Zucker fa/fa rat relative to control; type: functional
Rattus norvegicus [9] = assay: Increase in insulin sensitivity in po dosed Zucker fa/fa rat assessed as hepatic glucose production relative to control; type: functional, organism-based; outline: as §3
Rattus norvegicus [10] = assay: Increase in adipose insulin sensitivity in po dosed Zucker fa/fa rat assessed as plasma free fatty acid level relative to control; type: functional; outline: as §3
Rattus norvegicus [11] = species on record: Rattus norvegicus; assay: Reduction in hepatic gluconeogenesis in Zucker fa/fa rat assessed as glucose response by pyruvate tolerance test relative to control; type: functional, organism-based
Outline: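 Day 22 of daily oral dosing in fa/fa Zucker rats: after overnight fast, sodium pyruvate 1 g/kg ip in 0.9% NaCl; tail-vein glucose at 0, 30, 40, 50, 60 and 90 min.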

[12] = target: T1, NAD-dependent protein deacetylase sirtuin-1 (Homo sapiens) (UniProt Q96EB6); assay: Activation of human SIRT1 assessed as decrease in Km of enzyme for acetylated peptide substrate by mass spectrometry assay
T1 sequence (whole entry): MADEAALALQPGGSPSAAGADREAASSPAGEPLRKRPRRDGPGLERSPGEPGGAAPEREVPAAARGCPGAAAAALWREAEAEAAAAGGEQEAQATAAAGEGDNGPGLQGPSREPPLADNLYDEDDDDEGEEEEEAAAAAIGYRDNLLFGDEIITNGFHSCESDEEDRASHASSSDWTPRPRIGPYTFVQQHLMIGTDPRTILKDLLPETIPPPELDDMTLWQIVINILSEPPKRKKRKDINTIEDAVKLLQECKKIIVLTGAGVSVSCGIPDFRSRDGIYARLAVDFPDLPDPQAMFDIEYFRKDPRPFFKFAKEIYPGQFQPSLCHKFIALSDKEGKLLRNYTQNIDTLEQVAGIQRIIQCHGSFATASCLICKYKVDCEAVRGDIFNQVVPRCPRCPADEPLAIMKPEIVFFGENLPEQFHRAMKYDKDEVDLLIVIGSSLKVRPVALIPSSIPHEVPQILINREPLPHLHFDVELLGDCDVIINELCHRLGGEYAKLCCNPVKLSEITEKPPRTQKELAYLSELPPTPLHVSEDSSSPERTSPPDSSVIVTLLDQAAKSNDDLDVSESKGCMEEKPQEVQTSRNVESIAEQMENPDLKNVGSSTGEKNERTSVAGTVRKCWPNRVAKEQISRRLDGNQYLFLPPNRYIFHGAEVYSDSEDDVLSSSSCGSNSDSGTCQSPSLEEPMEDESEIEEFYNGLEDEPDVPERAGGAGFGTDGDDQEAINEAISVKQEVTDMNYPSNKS

Mus musculus [13] = assay: Reduction of glucose levels in DIO C57BL/6 mouse model at 100 mg/kg, po during insulin tolerance test; type: functional, organism-based; design: dose 100 mg/kg
Outline: (§4)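 Male C57BL/6 mice, started at nine weeks, fed 60%-fat diet until mean weight ~40 g; 6-10 per group; once-daily oral gavage in 2% HPMC + 0.2% DOSS. Fed glucose at 2, 4, 6, 8, 10 weeks; IPGTT after 5 weeks; ITT after 10 weeks. One-way ANOVA with Dunnett's test vs control, p<0.05.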

Mus musculus [14] = assay: Effect on body weight in diabetic Lep ob/ob mouse model at 100 mg/kg, po; type: functional, organism-based; design: dose 100 mg/kg; outline: as §1
Rattus norvegicus [15] = assay: Reduction of blood glucose level in po dosed Zucker fa/fa rat assessed as glucose level after 3 weeks by glucose tolerance test; type: functional; outline: as §2
[16] = target: T1, NAD-dependent protein deacetylase sirtuin-1 (Homo sapiens); assay: Activation of human SIRT1-D (219-664) construct by mass spectrometry assay relative to control
[17] = target: T1, NAD-dependent protein deacetylase sirtuin-1 (Homo sapiens); assay: Activation of human SIRT1-F (230-664) construct by mass spectrometry assay relative to control
[18] = target: T1, NAD-dependent protein deacetylase sirtuin-1 (Homo sapiens); assay: Activation of human SIRT1-G (235-664) construct by mass spectrometry assay relative to control
[19] = target: T1, NAD-dependent protein deacetylase sirtuin-1 (Homo sapiens); assay: Activation of human SIRT1-H (240-664) construct by mass spectrometry assay relative to control
[20] = target: T1, NAD-dependent protein deacetylase sirtuin-1 (Homo sapiens); assay: Activation of human SIRT1 expressed in Escherichia coli BL21 by mass spectrometry assay
[21] = target: T2, NAD-dependent protein deacetylase sirtuin-2 (Homo sapiens, UniProt Q8IXJ6); assay: Activation of SIRT2 by mass spectrometry assay
T2 sequence (Q8IXJ6 whole entry): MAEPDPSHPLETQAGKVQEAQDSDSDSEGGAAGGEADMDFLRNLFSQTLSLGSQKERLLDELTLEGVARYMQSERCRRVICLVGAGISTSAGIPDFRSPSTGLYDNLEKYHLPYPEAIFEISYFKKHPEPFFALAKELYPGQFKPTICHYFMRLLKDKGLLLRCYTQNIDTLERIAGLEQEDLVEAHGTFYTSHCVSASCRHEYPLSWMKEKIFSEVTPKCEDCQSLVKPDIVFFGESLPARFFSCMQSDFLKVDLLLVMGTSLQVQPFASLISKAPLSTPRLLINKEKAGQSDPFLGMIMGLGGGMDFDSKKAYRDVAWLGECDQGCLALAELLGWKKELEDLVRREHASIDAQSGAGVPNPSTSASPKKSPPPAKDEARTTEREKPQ

[22] = target: T3, NAD-dependent protein deacetylase sirtuin-3, mitochondrial (Homo sapiens, UniProt Q9NTG7); assay: Activation of SIRT3 by mass spectrometry assay
T3 sequence (Q9NTG7 whole entry): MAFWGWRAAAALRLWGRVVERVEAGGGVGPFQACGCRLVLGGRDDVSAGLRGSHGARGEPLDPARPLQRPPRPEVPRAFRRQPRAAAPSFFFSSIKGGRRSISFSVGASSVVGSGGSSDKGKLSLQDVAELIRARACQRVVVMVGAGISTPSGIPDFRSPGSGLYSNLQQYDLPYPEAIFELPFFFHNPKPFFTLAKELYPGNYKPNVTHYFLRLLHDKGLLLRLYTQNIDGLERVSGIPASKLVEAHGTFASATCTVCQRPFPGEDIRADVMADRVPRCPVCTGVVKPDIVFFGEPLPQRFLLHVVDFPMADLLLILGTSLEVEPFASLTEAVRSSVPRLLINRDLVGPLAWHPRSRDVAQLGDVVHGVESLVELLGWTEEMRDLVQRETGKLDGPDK

[23] = target: T1, NAD-dependent protein deacetylase sirtuin-1 (Homo sapiens); assay: Activation of SIRT1 in human U2OS cells assessed as decrease in p53 deacetylation level at 0.10 uM; type: cell-based
Outline: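 U-2 OS cells seeded 1.5 × 10⁴/well; compounds in DMSO added after 24 h, then doxorubicin 1 μg/ml final to induce p53. Fixed, permeabilized, immunostained for Ac-Lys382-p53 and beta-tubulin, infrared scan; background-corrected acetyl signal normalized to tubulin, then to vehicle as % acetylated p53. Replicate plates co-treated with a SIRT1-specific inhibitor.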

[24] = target: T1, NAD-dependent protein deacetylase sirtuin-1 (Homo sapiens); assay: Activation of human SIRT1-A (156-664) construct by mass spectrometry assay relative to control
[25] = target: T1, NAD-dependent protein deacetylase sirtuin-1 (Homo sapiens); assay: Activation of human SIRT1-B (172-664) construct by mass spectrometry assay relative to control
[26] = target: T1, NAD-dependent protein deacetylase sirtuin-1 (Homo sapiens); assay: Activation of human SIRT1-C construct by mass spectrometry assay relative to control
[27] = target: T1, NAD-dependent protein deacetylase sirtuin-1 (Homo sapiens); assay: Activation of human SIRT1-E (225-664) construct by mass spectrometry assay relative to control
[28] = Bioavailability in C57BL/6 mouse at 100 mg/kg/day, po; type: ADME, organism-based; conditions: in vivo
Outline: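 Male C57BL/6 mice (18-22 g, 3 per group per time point). Oral dosing by gavage in 2% HPMC + 0.2% DOSS, compared with tail-vein iv dosing in 10% ethanol/40% PEG/50% water.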

[29] = Terminal half life in C57BL/6 mouse at 100 mg/kg/day, po; type: ADME, organism-based; design: route oral; conditions: in vivo
Outline: (§5)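 Oral gavage in 2% HPMC + 0.2% DOSS (hydrochloride salt) to male C57BL/6 mice, 18-22 g, 3 per dose group per time point; blood taken at 5, 30, 120 and 360 min after dosing after CO2 sacrifice; plasma drug levels measured.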

[30] = AUC in C57BL/6 mouse at 100 mg/kg/day, po; type: ADME, organism-based; design: route oral; conditions: plasma; outline: as §5
[31] = Bioavailability in Sprague-Dawley rat administered at 10 mg/kg, iv; type: ADME, organism-based; conditions: in vivo
[32] = Terminal half life in Sprague-Dawley rat at 100 mg/kg/day, po; type: ADME, organism-based; design: route oral; conditions: in vivo
[33] = AUC in Sprague-Dawley rat at 100 mg/kg/day, po; type: ADME, organism-based; design: route oral; conditions: plasma
Mus musculus [34] = assay: Reduction of fasting blood glucose in DIO C57BL/6 mouse model at 100 mg/kg, po assessed as glucose level by glucose tolerance test; type: functional; outline: as §4

With `O=C(Nc1ccccc1-c1cn2c(CN3CCNCC3)csc2n1)c1cnc2ccccc2n1` the Activity (Mus musculus [1]) was “Active”, the Activity (Mus musculus [2]) was “inactive” and the Activity (Mus musculus [3]) was 15%. For the same compound, the Activity (Mus musculus [4]) was “Active”, the Activity (Rattus norvegicus [5]) was 25 ng/min/dL and the Activity (Rattus norvegicus [6]) was 35%. The Activity (Rattus norvegicus [7]) was 20%, the Activity (Rattus norvegicus [8]) was 55% and the Activity (Rattus norvegicus [9]) was “Active”. For the same compound, the Activity (Rattus norvegicus [10]) was 40%, the Activity (Rattus norvegicus [11]) was “Active” and the Activity [12] was “Active”. For the same compound, the Activity (Mus musculus [13]) was “Active”, the Activity (Mus musculus [14]) was “inactive” and the Activity (Rattus norvegicus [15]) was 2490 mg/min/dL. For the same compound, the Activity [16] was 1.3, the Activity [17] was 1.5 and the Activity [18] was 1.9. For the same compound, the Activity [19] was 2, the Activity [20] was 781% and the EC50 [21] was 37 µM. The EC50 [22] was > 300 µM, the Activity [23] was “Active” and the Activity [24] was 5.9. For the same compound, the Activity [25] was 5.8, the Activity [26] was 5.6 and the Activity [27] was 1.6. It also gave a bioavailability [28] of 50%, a half-life [29] of 5 h and an AUC [30] of 7890 ng·h/mL. It also gave a bioavailability [31] of 25%, a half-life [32] of 8.4 h and an AUC [33] of 3710 ng·h/mL. The Activity (Mus musculus [34]) was 462 mg/h/dL.
